Source: ChEMBL document CHEMBL1148290, “Synthesis of flexible sulfur-containing heteroarotinoids that induce apoptosis and reactive oxygen species with discrimination between malignant and benign cells” (2004)

How the values were obtained:
Type in all cases: functional
Caov-3 cell line [1] = experiment: Efficacy is growth inhibition activity at 10 uM concentration relative to the maximum activity observed for 4-HPR with Caov-3 cell line
How it was run: (§1)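 Cells seeded at 1000 cells/well; next day retinoids added from DMSO stocks (DMSO ≤0.01% final; solvent-only controls) to final 1, 4, 7 and 10 μM, handled under subdued light. After 3 days, living cells quantitated by MTS/PMS reduction read at OD490 in linear range (0.1–0.6); triplicate wells averaged, percent growth inhibition calculated versus solvent controls.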

Caov-3 cell line [2] = experiment: Potency of compound was determined from ability to inhibit the growth of ovarian carcinoma cell line Caov-3; how it was run: as §1
OVCAR-3 [3] = experiment: Efficacy is growth inhibition activity at 10 uM concentration relative to the maximum activity observed for 4-HPR with OVCAR-3 cell line; how it was run: as §1
OVCAR-3 [4] = experiment: Potency of compound was determined from ability to inhibit the growth of ovarian carcinoma OVCAR-3 cell line; how it was run: as §1
SK-OV-3 [5] = experiment: Potency of compound was determined from ability to inhibit the growth of ovarian carcinoma SK-OV-3 cell line; how it was run: as §1
SK-OV-3 [6] = experiment: Efficacy is growth inhibition activity at 10 uM concentration relative to the maximum activity observed for 4-HPR with SK-OV-3 cell line; how it was run: as §1

| Structure (SMILES) | Efficacy (Caov-3 cell line [1]) [%] | Potency (Caov-3 cell line [2]) [µM] | Efficacy (OVCAR-3 [3]) [%] | Potency (OVCAR-3 [4]) [µM] | Potency (SK-OV-3 [5]) [µM] | Efficacy (SK-OV-3 [6]) [%] |
| --- | --- | --- | --- | --- | --- | --- |
| CCOC(=O)c1ccc(NC(=O)Nc2ccc3c(c2)C(C)(C)CC(C)(C)S3)cc1 | 63.7 | 7 | 160.4 | 3.9 | 4.1 | 71.8 |
| Cc1cc2c(cc1/N=C(\S)Nc1ccc(S(N)(=O)=O)cc1)C(C)(C)CC(C)(C)S2 | 30.3 | 0.9 | 90 | 4.4 | 6.9 | 67.7 |
| CCOC(=O)c1ccc(NC(=O)Nc2cc3c(cc2C)SC(C)(C)CC3(C)C)cc1 | 54.9 | 10.2 | 107 | 4.7 | 7.2 | 75.7 |
| CC1(C)CC(C)(C)c2cc(N/C(S)=N/c3ccc(S(N)(=O)=O)cc3)ccc2S1 | 16.7 | 7 | 74.1 | 4.4 | 7.8 | 50.5 |
| CCOC(=O)c1ccc(N/C(S)=N/c2ccc3c(c2)C(C)(C)CC(C)(C)S3)cc1 | 38.1 | 4.6 | 133.8 | 3.9 | 3.9 | 64.9 |
| CCOC(=O)c1ccc(N/C(S)=N/c2cc3c(cc2C)SC(C)(C)CC3(C)C)cc1 | 37.4 | 4 | 114.4 | 4.4 | 4.4 | 85.4 |
| Cc1cc([N+](=O)[O-])ccc1/N=C(\S)Nc1ccc2c(c1)C(C)(C)CC(C)(C)S2 | 52.1 | 7.4 | 149.5 | 3.7 | 3.9 | 78.4 |
| CC1=C(/C=C/C(C)=C/C=C/C(C)=C/C(=O)Nc2ccc(O)cc2)C(C)(C)CCC1 [FENRETINIDE] | 100 | 3.7 | 100 | 6.9 | 8.2 | 100 |
| CC1(C)CC(C)(C)c2cc(NC(=S)Nc3ccc([N+](=O)[O-])cc3)ccc2S1 [SHETA-2] | 89.2 | 3.7 | 155.2 | 1 | 0.2 | 69.1 |
